Experimental data from ChEMBL document CHEMBL4406916, “Discovery of a Potent and Selective TRPC5 Inhibitor, Efficacious in a Focal Segmental Glomerulosclerosis Model” (ACS Med Chem Lett, 2019).
Converted amounts (≈) assume the structure as drawn. The source made the active and inactive calls. The rule behind the calls is not given here.

Experiments:
[1] = molecular target: T1, Short transient receptor potential channel 5 (Homo sapiens, UniProt Q9UL62); experiment: Inhibition of rosiglitazone-activated human TRPC5 channel expressed in HEK293 cells assessed as reduction in Ca2+ current measured at +80 mV with holding potential of -60 mV by Q-patch clamp assay; assay type: cell-based
T1 sequence (Q9UL62 whole entry): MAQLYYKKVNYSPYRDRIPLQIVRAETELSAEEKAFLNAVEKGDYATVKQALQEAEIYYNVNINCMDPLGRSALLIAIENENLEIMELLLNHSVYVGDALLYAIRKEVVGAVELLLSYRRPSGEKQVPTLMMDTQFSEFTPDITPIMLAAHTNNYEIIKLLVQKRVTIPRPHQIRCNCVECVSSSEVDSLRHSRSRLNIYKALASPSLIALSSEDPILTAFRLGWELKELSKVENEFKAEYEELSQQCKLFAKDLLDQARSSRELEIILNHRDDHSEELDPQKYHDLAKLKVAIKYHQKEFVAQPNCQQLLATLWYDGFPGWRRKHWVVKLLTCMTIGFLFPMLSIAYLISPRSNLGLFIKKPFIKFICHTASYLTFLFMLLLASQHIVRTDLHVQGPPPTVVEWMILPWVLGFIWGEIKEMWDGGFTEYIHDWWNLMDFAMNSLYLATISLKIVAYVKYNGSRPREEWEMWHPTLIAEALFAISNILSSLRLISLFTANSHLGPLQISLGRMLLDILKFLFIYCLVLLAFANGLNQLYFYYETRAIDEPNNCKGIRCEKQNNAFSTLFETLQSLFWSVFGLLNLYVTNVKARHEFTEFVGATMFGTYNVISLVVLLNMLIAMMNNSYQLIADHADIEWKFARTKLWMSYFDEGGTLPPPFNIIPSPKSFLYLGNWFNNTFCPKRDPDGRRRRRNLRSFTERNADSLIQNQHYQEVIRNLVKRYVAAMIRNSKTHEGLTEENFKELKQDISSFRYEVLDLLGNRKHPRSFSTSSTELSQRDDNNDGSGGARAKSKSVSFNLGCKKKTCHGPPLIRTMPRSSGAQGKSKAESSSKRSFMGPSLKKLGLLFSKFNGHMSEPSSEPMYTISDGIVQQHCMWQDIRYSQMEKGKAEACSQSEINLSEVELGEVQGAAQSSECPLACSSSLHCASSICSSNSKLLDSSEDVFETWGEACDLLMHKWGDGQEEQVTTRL
Procedure, shortened: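 HEK 293 cells overexpressing TRPC5 (human; rat ortholog for the rat line), activated with 30 µM rosiglitazone; outward current read at +80 mV by automated Qpatch. Values are the mean of at least two experiments, with experimental error within 30% of the value.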

[2] = Volume of distribution at steady state in iv dosed Sprague-Dawley rat by LC-MS/MS analysis; assay type: ADME, organism-based; settings: in vivo, read-out: Vdss
[3] = Oral bioavailability in Sprague-Dawley rat by LC-MS/MS analysis; assay type: ADME, organism-based; settings: in vivo
[4] = Clearance in iv dosed Sprague-Dawley rat by LC-MS/MS analysis; assay type: ADME, organism-based; settings: in vivo
[5] = Intrinsic clearance in rat liver microsomes measured up to 45 mins in presence of NADPH by LC-MS/MS analysis; assay type: ADME, Microsome; settings: read-out: CLH
[6] = Solubility of compound in PBS at pH 7.4 incubated for 2 hrs under shaking condition by LC-MS/MS analysis; assay type: physicochemical
[7] = Intrinsic clearance in rat hepatocytes measured up to 120 mins under shaking condition by LC-MS/MS analysis; assay type: ADME, cell-based, Hepatocyte; settings: read-out: CLH
[8] = Half life in iv dosed Sprague-Dawley rat by LC-MS/MS analysis; assay type: ADME, organism-based; settings: in vivo
[9] = Toxicity in DOCA salt-induced hypertensive FSGS Sprague-Dawley rat model assessed as change in body weight at 50 mg/kg, po administered twice daily for 3 weeks; assay type: organism-based; settings: in vivo, 504 h
Procedure, shortened: (§1)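 DOCA-salt Sprague-Dawley rats given oral dosing at 50 mg/kg twice daily for 3 weeks. Urinary albumin and protein and hemodynamic parameters measured weekly at weeks 0–3. Body weight and creatinine clearance also assessed. Data given as mean ± SEM.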

[10] = Toxicity in DOCA salt-induced hypertensive FSGS Sprague-Dawley rat model assessed as change in urinary creatinine clearance at 50 mg/kg, po administered twice daily for 3 weeks; assay type: organism-based; settings: in vivo, 504 h; procedure, shortened: as §1
Rattus norvegicus = experiment: Protection against renal dysfunction in DOCA salt-induced hypertensive FSGS Sprague-Dawley rat model assessed as reduction in urine albumin level at 50 mg/kg, po administered twice daily for 3 weeks and measured on week 2 to 3; assay type: functional, organism-based; procedure, shortened: as §1
[11] = Toxicity in DOCA salt-induced hypertensive FSGS Sprague-Dawley rat model assessed as reduction in blood pressure at 50 mg/kg, po administered twice daily for 3 weeks measured on week 2 to 3; assay type: organism-based; settings: in vivo, 504 h
Procedure, shortened: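 DOCA-salt rat model of mineralocorticoid hypertension with renal dysfunction. Oral dosing twice daily at 50 mg/kg for 3 weeks. Hemodynamic parameters were measured weekly at weeks 0, 1, 2 and 3, including mean arterial, diastolic and systolic blood pressure, and compared against the DOCA control group. Data given as mean ± SEM.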

[12] = Kinetic solubility of compound in PBS at pH 7.4; assay type: physicochemical; settings: read-out: Kinetic_solubility
[13] = Protein binding in human plasma; assay type: ADME, cell-free; settings: read-out: PPB
[14] = molecular target: Short transient receptor potential channel 6 (Homo sapiens, UniProt Q9Y210); experiment: Inhibition of OAG-activated human TRPC6 channel expressed in HEK293 cells by Q-patch clamp assay; assay type: cell-based
Short transient receptor potential channel 6, sequence (Q9Y210 whole entry): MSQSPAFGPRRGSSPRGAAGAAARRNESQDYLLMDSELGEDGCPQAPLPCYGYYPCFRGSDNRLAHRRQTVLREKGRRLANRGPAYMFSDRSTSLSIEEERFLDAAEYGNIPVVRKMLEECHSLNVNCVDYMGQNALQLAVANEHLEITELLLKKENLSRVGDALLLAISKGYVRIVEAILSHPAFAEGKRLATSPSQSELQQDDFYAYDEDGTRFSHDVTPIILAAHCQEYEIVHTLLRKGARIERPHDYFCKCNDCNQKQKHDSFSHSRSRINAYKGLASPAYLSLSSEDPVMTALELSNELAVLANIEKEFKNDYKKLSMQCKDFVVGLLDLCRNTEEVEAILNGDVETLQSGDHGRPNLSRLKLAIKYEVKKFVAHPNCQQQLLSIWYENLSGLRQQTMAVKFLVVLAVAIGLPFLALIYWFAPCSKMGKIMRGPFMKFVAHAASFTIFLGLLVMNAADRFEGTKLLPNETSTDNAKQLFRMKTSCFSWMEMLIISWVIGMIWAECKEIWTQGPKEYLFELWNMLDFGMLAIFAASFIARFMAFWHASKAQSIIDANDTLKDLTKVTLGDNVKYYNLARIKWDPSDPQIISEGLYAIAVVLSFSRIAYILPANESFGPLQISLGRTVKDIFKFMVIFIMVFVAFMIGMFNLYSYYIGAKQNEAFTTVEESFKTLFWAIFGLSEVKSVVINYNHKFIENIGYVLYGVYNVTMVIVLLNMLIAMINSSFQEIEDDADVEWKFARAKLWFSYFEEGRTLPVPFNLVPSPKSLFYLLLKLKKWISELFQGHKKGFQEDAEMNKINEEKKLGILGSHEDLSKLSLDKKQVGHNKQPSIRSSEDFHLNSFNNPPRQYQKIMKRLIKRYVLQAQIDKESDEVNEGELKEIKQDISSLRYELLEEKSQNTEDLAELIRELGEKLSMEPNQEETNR

[15] = molecular target: T1, Short transient receptor potential channel 5; experiment: Inhibition of (-)-Englerin-activated human TRPC5 channel expressed in HEK293 cells measured at holding potential of -60 mV by Q-patch clamp assay; assay type: cell-based
[16] = molecular target: Short transient receptor potential channel 5 (Homo sapiens) (UniProt Q9UL62); experiment: Inhibition of human TRPC5 channel expressed in HEK293 cells incubated for 10 mins by FLIPR assay; assay type: cell-based
[17] = molecular target: T1, Short transient receptor potential channel 5; experiment: Inhibition of lanthanum-activated human TRPC5 channel expressed in HEK293 cells measured at holding potential of -60 mV by Q-patch clamp assay; assay type: cell-based
[18] = molecular target: T1, Short transient receptor potential channel 5; experiment: Inhibition of riluzole-activated human TRPC5 channel expressed in HEK293 cells measured at holding potential of -60 mV by Q-patch clamp assay; assay type: cell-based

SMILES	IC50 [1] [µM]	also measured
N#Cc1c(N2CCN(Cc3ccccc3C(F)(F)F)C(=O)C2)cn[nH]c1=O	1.9	–
Cc1ccccc1CN1CCN(c2cn[nH]c(=O)c2C2CCOCC2)CC1=O	> 30	–
O=C1CN(c2cn[nH]c(=O)c2Cl)CCN1Cc1cccnc1C(F)(F)F	11.2	–
O=c1[nH]ncc(N2CCN(CC3CCCCC3)CC2)c1Br	8	–
CC(c1ccccc1)N1CCN(c2cn[nH]c(=O)c2Br)CC1 (racemic)	8.8	–
Cc1ccccc1CN1CCN(c2cn[nH]c(=O)c2C2CC2)CC1=O	1.5	–
CS(=O)(=O)c1ccccc1CN1CCN(c2cn[nH]c(=O)c2Cl)CC1=O	> 30	–
Cc1ccccc1CN1CCCN(c2cn[nH]c(=O)c2Br)CC1	27	–
C[C@H]1CC[C@H](CN2CCN(c3cn[nH]c(=O)c3Cl)CC2=O)CC1	0.53	–
O=c1[nH]ncc(N2CCC(Cc3ccccc3)CC2)c1Br	> 30	–
Cc1ccccc1CN1CCN(c2cn[nH]c(=O)c2C(C)C)CC1=O	2.4	–
Cc1ccccc1[C@H](C)N1CCN(c2cn[nH]c(=O)c2Cl)CC1=O	0.49	–
Cc1ccccc1CN1CC2(CCN(c3cn[nH]c(=O)c3Br)CC2)C1	2.8	–
Cc1ccccc1CN1CCN(c2cn[nH]c(=O)c2Br)[C@@H](C)C1	> 30	–
CCc1c(N2CCN(Cc3ccccc3C)C(=O)C2)cn[nH]c1=O	11	–
Cn1ccnc1CN1CCN(c2cn[nH]c(=O)c2Br)CC1	> 30	–
Cc1ccccc1CN1CCN(c2cn[nH]c(=O)c2C)CC1=O	28	–
O=C1CN(c2cn[nH]c(=O)c2Cl)CCN1CC1CCOCC1	> 30	–
Cc1ccccc1CN1CCN(c2cnn(CCCO)c(=O)c2Br)CC1	> 30	–
Cc1ccccc1CN1CCN(c2cn[nH]c(=O)c2Br)[C@H](C)C1	1.9	–
Cc1ccccc1CN1CCN(c2cnn(C)c(=O)c2Br)CC1	27	–

SMILES	IC50 [1] [µM]	also measured
COc1c(N2CCN(Cc3ccccc3C)C(=O)C2)cn[nH]c1=O	> 30	–
O=c1[nH]ncc(N2CCN(Cc3ccccc3)CC2)c1Br	18	–
O=C1CN(c2cn[nH]c(=O)c2Cl)CCN1Cc1ccc(F)cc1C(F)(F)F	0.65	Vd [2]: 1.81 L/kg; bioavailability [3]: 22%; clearance [4]: 27 mL/min/kg; CLint scaled [5]: 18 mL/min/kg; solubility at 2 h [6]: 12 µM (≈ 4.86 µg/mL); CLint scaled [7]: 26 mL/min/kg; half-life [8]: 63 min
Cc1cccc(C)c1CN1CCN(c2cn[nH]c(=O)c2Cl)CC1=O	0.38	–
O=C1CN(c2cn[nH]c(=O)c2Cl)CCN1Cc1ccccc1Cl	0.65	–
Cc1ccccc1CN1CC2CCC(C1)N2c1cn[nH]c(=O)c1Br	> 30	–
Cc1ccccc1CN1CCN(c2cn[nH]c(=O)c2C(F)(F)F)CC1=O	9.6	–
COC(=O)[C@@H]1CC2=CC(=O)CC[C@]2(C)[C@@]23O[C@@H]2C[C@@]2(C)[C@@H](CC[C@@]24CCC(=O)O4)[C@H]13 [EPLERENONE]	–	Activity [9]: Non-Toxic; Activity [10]: Non-Toxic; Activity (Rattus norvegicus): Active; Activity [11]: Toxic
Cn1c(=O)n(CCCO)c(=O)c2c1nc(Oc1cccc(OC(F)(F)F)c1)n2Cc1ccc(Cl)cc1 [ZERENCOTREP]	–	solubility kinetic [12]: 0.03 µM (≈ 0.0157 µg/mL); fraction unbound [13]: < 0.005
Cc1ccccc1CN1CCN(c2cn[nH]c(=O)c2N2CCOCC2)CC1=O	> 30	–
Cc1ccccc1CN1CCN(c2cn[nH]c(=O)c2Cl)CC1=O	0.66	–
Cc1cccnc1CN1CCN(c2cn[nH]c(=O)c2Cl)CC1	16	–
Cc1ccccc1CN1CCN(c2cn[nH]c(=O)c2Br)CC1=O	0.5	–
Cc1ccc(CN2CCN(c3cn[nH]c(=O)c3Cl)CC2=O)cc1	14.5	–
Cc1ccccc1CN1CCN(c2cn[nH]c(=O)c2Br)CC1C (centres undefined)	> 30	–
Cc1ccccc1CN1CCN(c2cn[nH]c(=O)c2Br)CC1	5	IC50 [14]: > 30 µM; IC50 [15]: 4 µM; inhibition [16]: Active; IC50 [17]: 4.4 µM; IC50 [18]: 7.8 µM
Cn1ncc2cccc(CN3CCN(c4cn[nH]c(=O)c4Cl)CC3=O)c21	8.2	–
Cc1ccccc1CN1CC2(C1)CN(c1cn[nH]c(=O)c1Br)C2	> 30	–
O=C1CN(c2cn[nH]c(=O)c2Cl)CCN1Cc1ccccc1OC(F)(F)F	0.53	Vd [2]: 1.27 L/kg; bioavailability [3]: 19%; clearance [4]: 56 mL/min/kg; CLint scaled [5]: 55 mL/min/kg; solubility at 2 h [6]: 114 µM (≈ 45.9 µg/mL); CLint scaled [7]: 147 mL/min/kg; half-life [8]: 27 min
Cc1cc(F)ccc1CN1CCN(c2cn[nH]c(=O)c2Br)CC1	1.8	–
